The IC50 is the concentration needed to halve the response being measured.

SMILES strings stand for the structures.

Data set [1] can be described thus: Drug degradation in aqueous acetonitrile solution assessed as ester bond hydrolysis. Conditions: buffer; call rule not given here. The data set is classed as physicochemical.
Data set [2] in a line: Selectivity ratio of IC50 for AT1 receptor to IC50 for APJ receptor (unknown receptor).
Data set [3] has as its target T1, Type-1 angiotensin II receptor (Homo sapiens, UniProt P30556).
T1 sequence (P30556 whole entry): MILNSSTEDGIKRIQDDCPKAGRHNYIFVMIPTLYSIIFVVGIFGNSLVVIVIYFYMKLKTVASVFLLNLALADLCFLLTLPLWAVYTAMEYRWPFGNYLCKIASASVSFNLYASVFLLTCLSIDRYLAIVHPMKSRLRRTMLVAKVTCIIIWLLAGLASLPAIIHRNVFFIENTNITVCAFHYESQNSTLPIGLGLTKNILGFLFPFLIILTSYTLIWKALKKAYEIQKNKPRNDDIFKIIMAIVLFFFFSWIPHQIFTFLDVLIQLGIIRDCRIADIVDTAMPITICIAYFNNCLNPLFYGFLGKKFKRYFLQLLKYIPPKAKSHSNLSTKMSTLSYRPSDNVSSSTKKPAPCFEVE
Kind of data set: Inhibition of AT1 receptor.

The target of the next data set is T2, Apelin receptor (Homo sapiens, UniProt P35414).
T2 sequence (P35414 whole entry): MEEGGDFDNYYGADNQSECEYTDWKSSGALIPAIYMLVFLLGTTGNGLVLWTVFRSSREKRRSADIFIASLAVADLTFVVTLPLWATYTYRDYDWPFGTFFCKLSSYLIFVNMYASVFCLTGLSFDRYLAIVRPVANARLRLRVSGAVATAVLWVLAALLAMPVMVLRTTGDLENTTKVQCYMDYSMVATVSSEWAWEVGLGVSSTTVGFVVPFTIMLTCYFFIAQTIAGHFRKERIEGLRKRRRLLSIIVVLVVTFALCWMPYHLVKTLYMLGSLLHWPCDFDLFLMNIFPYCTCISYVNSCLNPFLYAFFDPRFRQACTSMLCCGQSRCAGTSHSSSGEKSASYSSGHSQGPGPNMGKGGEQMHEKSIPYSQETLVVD
Kind of data set: Antagonist activity at APJ receptor expressed in CHOK1 cells assessed as inhibition of apelin13-induced beta-arrestin recruitment after 90 mins by luminescence assay. The data set is classed as functional, cell-based, CHO-K1. (Recruitment of arrestin is a read-out of receptor activation apart from second messengers.)

Data set [4] concerns the target Kappa-type opioid receptor (Homo sapiens) (UniProt P41145). Description: Binding affinity to kappa-opioid receptor at 10 uM.
Data set [5] can be described thus: Binding affinity to benzodiazepinone receptor at 10 uM.
Data set [6] in a line: Metabolic stability in plasma. The data set is classed as ADME, cell-free.
In another data set the test system is Hepatocyte. Description: Cytotoxicity against human hepatocytes. The data set is classed as cell-based.
The nature of data set [7]: Metabolic stability in mouse hepatic microsomes assessed as compound remaining at 60 mins. The data set is classed as ADME. The note with it: liver microsomes, read-out: Stability. The procedure, abridged:
(§1)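 Test compound incubated with liver microsomes, human or mouse according to the line (the text also calls these liver homogenates). Read-out was the percentage of parent compound remaining after 60 min.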
Background: Microsomes from liver hold many membrane-bound enzymes, among them those of drug oxidation.

A short description of data set [8]: Metabolic stability in human hepatic microsomes assessed as compound remaining at 60 mins. Format: ADME. The note with it: liver microsomes, read-out: Stability. A digest of the protocol:
as §1

A further data set has as its system Plasma. Description: Plasma protein binding in mouse. The data set is classed as ADME, cell-free.
The target in data set [9] is T3, Apelin receptor (Homo sapiens) (UniProt P35414).
T3 sequence (whole entry): T2 sequence (P35414 whole entry)
Description: Antagonist activity at APJ receptor assessed as inhibition of apelin13-induced cAMP accumulation. Format: functional. In general terms: Cyclic AMP is a second messenger, typically raised through Gs and lowered through Gi signalling.

Sequence of Kappa-type opioid receptor (Homo sapiens) (P41145 whole entry): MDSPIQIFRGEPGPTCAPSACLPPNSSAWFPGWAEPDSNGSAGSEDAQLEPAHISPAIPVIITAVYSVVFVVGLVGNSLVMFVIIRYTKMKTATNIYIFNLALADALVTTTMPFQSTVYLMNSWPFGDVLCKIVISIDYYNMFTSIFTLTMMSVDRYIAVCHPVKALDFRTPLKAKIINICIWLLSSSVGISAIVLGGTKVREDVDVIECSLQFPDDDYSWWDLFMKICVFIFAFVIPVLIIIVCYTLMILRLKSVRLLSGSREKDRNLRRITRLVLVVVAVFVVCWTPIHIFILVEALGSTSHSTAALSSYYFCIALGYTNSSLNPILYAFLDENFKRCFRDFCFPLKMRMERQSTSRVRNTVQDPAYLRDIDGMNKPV

Regarding `Cc1ccnc(SCc2cc(=O)c(OC(=O)c3ccc(Cl)c([N+](=O)[O-])c3)co2)n1`, the Drug degradation entry in data set [1] is recorded as “Active”.

`O=C(Oc1coc(CSc2ccc(Cl)cc2)cc1=O)c1ccc(Cl)c([N+](=O)[O-])c1`: the Ratio IC50 in data set [2] is more than 17. For the same molecule, the IC50 in data set [3] was more than 79 µM; on Apelin receptor, 4.53 µM.

In the case of `O=C(Oc1coc(CSc2ccccc2)cc1=O)c1ccc(Cl)c([N+](=O)[O-])c1`, the Ratio IC50 in data set [2] is more than 8. Also, the IC50 was more than 79 µM in data set [3] and 9.61 µM at Apelin receptor.

`N#Cc1ccc(C(=O)Oc2coc(CSc3ncccn3)cc2=O)cc1`: the Ratio IC50 in [2] was more than 12. Also, the IC50 is more than 79 µM in [3] and 6.59 µM on Apelin receptor.

As to `Cc1ccc(SCc2cc(=O)c(OC(=O)c3ccc(Cl)c([N+](=O)[O-])c3)co2)cc1`, the Ratio IC50 in [2] is more than 6. In addition, the IC50 is more than 79 µM in [3] and 12.8 µM on Apelin receptor.

Take `O=C(Oc1coc(CSc2ncccn2)cc1=O)c1ccc([N+](=O)[O-])cc1`: the Activity in data set [4] was less than 50%; in data set [5] it was less than 70%; in the data set with Hepatocyte, more than 50 µM. In data set [6], this molecule registered a Stability of 42.2%. Moreover, the figures for the remaining at 1 h in data set [7] and in data set [8] were 4.9% and 4.2%, respectively. This molecule yielded a PPB with Plasma of 99.1%. Moreover, the inhibition entry in [9] was “Dose-dependent effect”. For the same molecule, in data set [3], the IC50 was more than 79 µM.

Turning to `COc1ccc(SCc2cc(=O)c(OC(=O)c3ccc(Cl)c([N+](=O)[O-])c3)co2)cc1`, in data set [2], the Ratio IC50 was more than 9. Further, the IC50 in [3] is more than 79 µM; at Apelin receptor, 8.27 µM.
